≈ marks a conversion by molar mass, not a printed value.
Tests used:
Assay type in all cases: functional
Staphylococcus aureus [1] = assay: Antibacterial activity against Staphylococcus aureus CMCC(B) 26003 measured after 24 hrs by ELISA; conditions: CMCC(B) 26003, 24 h
Procedure, shortened: (§1)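 Broth microdilution MIC. Mid-log bacteria in MHB or TSB diluted 1000-fold, inoculated at 10^5 CFU/mL. Compounds added from DMSO stocks; final DMSO at most 0.05%. Incubation 24 h at 37 °C. Growth read as absorbance at 630 nm. MIC taken as the lowest concentration giving complete growth inhibition. Three independent experiments.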

Staphylococcus aureus [2] = assay: Antibacterial activity against Staphylococcus aureus CMCC 25923 measured after 24 hrs by ELISA; conditions: CMCC 25923, 24 h; procedure, shortened: as §1
Streptococcus pyogenes = assay: Antibacterial activity against Streptococcus pyogenes CMCC 32067 measured after 24 hrs by ELISA; conditions: CMCC 32067, 24 h; procedure, shortened: as §1
Streptococcus pneumoniae = assay: Antibacterial activity against Streptococcus pneumoniae CMCC 31968 measured after 24 hrs by ELISA; conditions: CMCC 31968, 24 h
Enterococcus faecalis = assay: Antibacterial activity against Enterococcus faecalis CMCC 29212 measured after 24 hrs by ELISA; conditions: CMCC 29212, 24 h; procedure, shortened: as §1
Bacillus subtilis = assay: Antibacterial activity against Bacillus subtilis CMCC 63501 measured after 24 hrs by ELISA; conditions: CMCC 63501, 24 h; procedure, shortened: as §1
Escherichia coli [3] = assay: Antibacterial activity against Escherichia coli CMCC 25922 measured after 24 hrs by ELISA; conditions: CMCC 25922, 24 h; procedure, shortened: as §1
Escherichia coli [4] = assay: Antibacterial activity against Escherichia coli CMCC 44568 measured after 24 hrs by ELISA; conditions: CMCC 44568, 24 h; procedure, shortened: as §1
Pseudomonas aeruginosa [5] = assay: Antibacterial activity against Pseudomonas aeruginosa CMCC 27853 measured after 24 hrs by ELISA; conditions: CMCC 27853, 24 h; procedure, shortened: as §1
Pseudomonas aeruginosa [6] = assay: Antibacterial activity against Pseudomonas aeruginosa CMCC 10104 measured after 24 hrs by ELISA; conditions: CMCC 10104, 24 h; procedure, shortened: as §1

Compound | MIC (Staphylococcus aureus [1]) [µM] | MIC (Staphylococcus aureus [2]) [µM] | MIC (Streptococcus pyogenes) [µM] | MIC (Streptococcus pneumoniae) [µM] | MIC (Enterococcus faecalis) [µM] | MIC (Bacillus subtilis) [µM] | MIC (Escherichia coli [3]) [µM] | MIC (Escherichia coli [4]) [µM] | MIC (Pseudomonas aeruginosa [5]) [µM] | MIC (Pseudomonas aeruginosa [6]) [µM]
CC/C(=N/NC(N)=S)c1cn(S(=O)(=O)c2ccc(C)cc2)c2ccccc12 | 320 (≈ 128 µg/mL) | 320 (≈ 128 µg/mL) | > 320 | > 320 | > 320 | > 320 | > 320 | > 320 | > 320 | > 320
C/C(=N/NC(=N)N)c1cn(S(=O)(=O)c2ccccc2)c2ccc(Br)cc12 | 4.62 (≈ 2.01 µg/mL) | 4.62 (≈ 2.01 µg/mL) | 296 (≈ 128 µg/mL) | 4.62 (≈ 2.01 µg/mL) | 9.24 (≈ 4.01 µg/mL) | 9.24 (≈ 4.01 µg/mL) | 18.5 (≈ 8.03 µg/mL) | 9.24 (≈ 4.01 µg/mL) | > 296 | > 296
NC(=S)N/N=C\c1cn(S(=O)(=O)c2ccccc2)c2ccccc12 | 179 (≈ 64.1 µg/mL) | > 358 | > 358 | > 358 | > 358 | > 358 | > 358 | > 358 | 358 (≈ 128 µg/mL) | > 358
CC/C(=N/NC(N)=S)c1cn(S(=O)(=O)c2ccccc2)c2ccccc12 | 64 (≈ 24.7 µg/mL) | 332 (≈ 128 µg/mL) | > 332 | > 332 | 166 (≈ 64.1 µg/mL) | 82.9 (≈ 32 µg/mL) | 332 (≈ 128 µg/mL) | 332 (≈ 128 µg/mL) | 332 (≈ 128 µg/mL) | > 332
CC/C(=N/NC(N)=O)c1cn(S(=O)(=O)c2ccccc2)c2ccccc12 | > 346 | 346 (≈ 128 µg/mL) | > 346 | > 346 | > 346 | > 346 | > 346 | > 346 | > 346 | > 346
C/C(=N/NC(N)=O)c1cn(S(=O)(=O)c2ccccc2)c2ccccc12 | 360 (≈ 128 µg/mL) | > 360 | > 360 | > 360 | > 360 | 89.9 (≈ 32 µg/mL) | > 360 | > 360 | > 360 | > 360
N=C(N)N/N=C\c1cn(S(=O)(=O)c2ccccc2)c2ccccc12 | 5.87 (≈ 2 µg/mL) | 11.7 (≈ 4 µg/mL) | > 375 | 46.9 (≈ 16 µg/mL) | 46.9 (≈ 16 µg/mL) | 11.7 (≈ 4 µg/mL) | > 375 | 23.5 (≈ 8.01 µg/mL) | 46.9 (≈ 16 µg/mL) | 23.5 (≈ 8.01 µg/mL)
C/C(=N/NC(N)=S)c1cn(S(=O)(=O)c2ccccc2)c2ccc(Br)cc12 | 284 (≈ 128 µg/mL) | > 284 | > 284 | > 284 | > 284 | 284 (≈ 128 µg/mL) | > 284 | > 284 | > 284 | > 284
NC(=O)N/N=C\c1cn(S(=O)(=O)c2ccccc2)c2ccc(Br)cc12 | 38.1 (≈ 16.1 µg/mL) | 305 (≈ 128 µg/mL) | > 305 | > 305 | > 305 | 19.1 (≈ 8.03 µg/mL) | > 305 | > 305 | > 305 | > 305
C/C(=N/NC(N)=O)c1cn(S(=O)(=O)c2ccccc2)c2ccc(Br)cc12 | 295 (≈ 128 µg/mL) | 295 (≈ 128 µg/mL) | > 295 | > 295 | 36.9 (≈ 16 µg/mL) | 295 (≈ 128 µg/mL) | > 295 | > 295 | > 295 | > 295
Cc1ccc(S(=O)(=O)n2cc(/C=N\NC(N)=O)c3ccccc32)cc1 | 44.9 (≈ 16 µg/mL) | 180 (≈ 64.1 µg/mL) | > 360 | > 360 | > 360 | 44.9 (≈ 16 µg/mL) | 360 (≈ 128 µg/mL) | 360 (≈ 128 µg/mL) | 360 (≈ 128 µg/mL) | > 360
CC/C(=N/NC(=N)N)c1cn(S(=O)(=O)c2ccccc2)c2ccc(Br)cc12 | 4.47 (≈ 2 µg/mL) | 4.47 (≈ 2 µg/mL) | > 286 | 1.12 (≈ 0.502 µg/mL) | 8.95 (≈ 4.01 µg/mL) | 4.47 (≈ 2 µg/mL) | 17.9 (≈ 8.03 µg/mL) | 4.47 (≈ 2 µg/mL) | > 286 | > 286
CC/C(=N/NC(N)=S)c1cn(S(=O)(=O)c2ccccc2)c2ccc(Br)cc12 | 276 (≈ 128 µg/mL) | > 276 | > 276 | > 276 | > 276 | 69 (≈ 32.1 µg/mL) | > 276 | > 276 | 276 (≈ 128 µg/mL) | > 276
CC/C(=N/NC(N)=O)c1cn(S(=O)(=O)c2ccccc2)c2ccc(Br)cc12 | > 286 | > 286 | > 286 | > 286 | > 286 | > 286 | > 286 | > 286 | > 286 | > 286
C/C(=N/NC(N)=S)c1cn(S(=O)(=O)c2ccc(C)cc2)c2ccc(Br)cc12 | 276 (≈ 128 µg/mL) | 276 (≈ 128 µg/mL) | > 276 | > 276 | > 276 | > 276 | > 276 | > 276 | > 276 | > 276
